This passage reports Tm and folding enthalpy results from the array DNA melting data of Ke et al. (doi:10.1101/2024.01.08.574731).

Data set [1] is described as follows: melting temperature; fluorescence melt of hairpins on a sequencing array, two-state fit, raised by 9.35 °C to match UV melts. The settings on record: sodium 0.088 M. In short, it runs like this:
(§1)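 In 50 mM Na-HEPES pH 8.0 containing 25 mM NaCl, hairpins from the library on a sequenced MiSeq flow cell were imaged for Cy3 fluorescence at 2.5 °C steps up to 60 °C, with Cy3 and quencher oligos annealed. After normalisation to pre-quench Cy3 and to control constructs, two-state fits with bootstrapping gave melting temperature and folding enthalpy. Four replicates were combined by inverse-variance weighting, and fitted temperatures were shifted up by 9.35 °C to match UV melts.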

Data set [2] in a line: folding enthalpy; higher = less favourable; fluorescence melt of hairpins on a sequencing array, two-state fit. The settings on record: sodium 0.088 M. The method in brief: as §1

In the case of GCCAAGCGAAAGCGGGGC (((..((....))..))), the Tm in data set [1] amounted to 68.3 °C. In addition, the folding enthalpy in data set [2] is -28.6 kcal/mol.

Turning to GCGTCACGAAAGTGCGC (((.(((....)))))), the Tm in data set [1] came out at 66.9 °C. Also, the folding enthalpy in data set [2] was -31.1 kcal/mol.

Regarding GGTTAGGGAAACCCAACC ((((.((....)).)))), the Tm in data set [1] amounted to 41 °C. In addition, in data set [2], the folding enthalpy was -28.6 kcal/mol.

As to GATCCTTTAGAGGATC ((((((....)))))), the Tm in data set [1] was 52.2 °C. The folding enthalpy in data set [2] is -43.7 kcal/mol.

In the case of GGCCACGGAAACGCAGCC (((..((....))..))), the Tm in data set [1] stood at 39.5 °C. In addition, in data set [2], the folding enthalpy is -20.5 kcal/mol.

On to GTGCTACGAAAGTATCAC (((.(((....))).))), for which the Tm in data set [1] turned out to be 44.6 °C. Also, the folding enthalpy in data set [2] is -35.5 kcal/mol.

Regarding GTATACGAAAGTACTAC ((((((....))).))), the Tm in data set [1] was 27.6 °C. Further, in data set [2], the folding enthalpy was -13.1 kcal/mol.

For the sequence GCGCCTCCGAAAGGACGC (((..(((....)))))), the Tm in data set [1] was determined as 50.1 °C. Besides, the folding enthalpy in data set [2] is -25.2 kcal/mol.

Turning to GTCCTTGGAAACGAGGAC (((((.(....).))))), in data set [1], the Tm worked out at 50.7 °C. In addition, the folding enthalpy in data set [2] was -40.8 kcal/mol.

On to GTTGAACCGAAAGGTAAC (((..(((....)))))), for which the Tm in data set [1] amounted to 31.1 °C. Moreover, the folding enthalpy in data set [2] was -12.9 kcal/mol.

Regarding GGCCGGGGAAACCCGGTC (.(((((....))))).), the Tm in data set [1] turned out to be 67.9 °C. Further, the folding enthalpy in data set [2] was -24.6 kcal/mol.

Turning to GATCCACCGTTGGATC ((((((....)))))), the Tm in data set [1] is 49.7 °C. The folding enthalpy in data set [2] is -36.5 kcal/mol.

As for GAACTGGCGAAAGCCTTC (((..(((....)))))), in data set [1], the Tm is 19.7 °C. In addition, in data set [2], the folding enthalpy is -6.15 kcal/mol.

For GCTATGCGAAAGCACAGC (((.(((....))).))), the Tm in data set [1] worked out at 48.7 °C. Further, the folding enthalpy in data set [2] is -39.7 kcal/mol.

Take GCTAGGCGAAAGCTTGGC ((.(.((....)).).)): the Tm in data set [1] was determined as 45.2 °C. In data set [2], the folding enthalpy is -20.6 kcal/mol.

With GCTTTCGAAAGAATAAGC ((((((....)))..))), the Tm in data set [1] was determined as 33.4 °C. In addition, in data set [2], the folding enthalpy was -21.6 kcal/mol.

For the sequence GCGTCGGGAAACCAACGC ((((.((....)).)))), in data set [1], the Tm stood at 51.5 °C. In data set [2], the folding enthalpy was -41.5 kcal/mol.

Take CAGGGGAAACCCTG (((((....))))): the Tm in data set [1] was found to be 52.5 °C. Further, the folding enthalpy in data set [2] is -23.2 kcal/mol.

For the sequence GTAATAACGAAAGTTTAC (((..(((....)))))), in data set [1], the Tm is 26.8 °C. Moreover, the folding enthalpy in data set [2] is -10.5 kcal/mol.

In the case of GTGCAATCGAAAGATCAC (((..(((....)))))), the Tm in data set [1] is 30 °C. Also, in data set [2], the folding enthalpy is -14 kcal/mol.

Take GGTGGCGAAAGCCCACC ((((((....))).))): the Tm in data set [1] was found to be 61.7 °C. In data set [2], the folding enthalpy is -17.5 kcal/mol.

In the case of GCAACTGAAAAGTTGC ((((((....)))))), in data set [1], the Tm worked out at 62.5 °C. The folding enthalpy in data set [2] was -36.6 kcal/mol.

TCTCAGAAATGAGA (((((....))))): in data set [1], the Tm was 31.1 °C. Also, the folding enthalpy in data set [2] is -12.2 kcal/mol.

Regarding GCGTTTGGACGC ((((....)))), in data set [1], the Tm worked out at 54.2 °C. Further, the folding enthalpy in data set [2] is -19.2 kcal/mol.

As to GATCCCAATTGGGATC ((((((....)))))), in data set [1], the Tm was 61.5 °C. The folding enthalpy in data set [2] was -38.2 kcal/mol.

As for GGTAGAGGAAACTTTACC ((((.((....)).)))), the Tm in data set [1] was 34 °C. Also, the folding enthalpy in data set [2] was -24.9 kcal/mol.

Take GTGAGTCGAAAGACCCAC (((.(((....))).))): the Tm in data set [1] was 49.3 °C. The folding enthalpy in data set [2] was -29.4 kcal/mol.

For GTCGCCACGAAAGTGGAC (((..(((....)))))), in data set [1], the Tm worked out at 35.7 °C. Besides, in data set [2], the folding enthalpy is -9.49 kcal/mol.

For the sequence GGATAACGAAAGTTTTCC (((.(((....))).))), the Tm in data set [1] came to 43.7 °C. In addition, the folding enthalpy in data set [2] was -27.6 kcal/mol.

As to GGAGTACCGAAAGGTTCC (((..(((....)))))), the Tm in data set [1] was determined as 36.3 °C. Besides, the folding enthalpy in data set [2] is -15 kcal/mol.

On to GATCGATGCCTCGATC ((((((....)))))), for which the Tm in data set [1] turned out to be 52.5 °C. Besides, the folding enthalpy in data set [2] is -38.1 kcal/mol.
